# Screens (PubChem)
# Most compounds without a hit are left out; they make up all but 3.3% or so of the library.
# CendR NRP1 mod = alters CendR peptide binding to human NRP-1 | FAM-RPARPAR peptide binding to NRP-1, fluorescence polarization | O14786 | inhibition, % at 25 µM | 0.85% of 360,000 active;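 active means inhibition or corrected inhibition above about 18%, plus a signal ratio from 0.5 to 1.5, limit read from the data, passing the limit was not always enough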
# Target sequence (O14786 whole entry, looked up): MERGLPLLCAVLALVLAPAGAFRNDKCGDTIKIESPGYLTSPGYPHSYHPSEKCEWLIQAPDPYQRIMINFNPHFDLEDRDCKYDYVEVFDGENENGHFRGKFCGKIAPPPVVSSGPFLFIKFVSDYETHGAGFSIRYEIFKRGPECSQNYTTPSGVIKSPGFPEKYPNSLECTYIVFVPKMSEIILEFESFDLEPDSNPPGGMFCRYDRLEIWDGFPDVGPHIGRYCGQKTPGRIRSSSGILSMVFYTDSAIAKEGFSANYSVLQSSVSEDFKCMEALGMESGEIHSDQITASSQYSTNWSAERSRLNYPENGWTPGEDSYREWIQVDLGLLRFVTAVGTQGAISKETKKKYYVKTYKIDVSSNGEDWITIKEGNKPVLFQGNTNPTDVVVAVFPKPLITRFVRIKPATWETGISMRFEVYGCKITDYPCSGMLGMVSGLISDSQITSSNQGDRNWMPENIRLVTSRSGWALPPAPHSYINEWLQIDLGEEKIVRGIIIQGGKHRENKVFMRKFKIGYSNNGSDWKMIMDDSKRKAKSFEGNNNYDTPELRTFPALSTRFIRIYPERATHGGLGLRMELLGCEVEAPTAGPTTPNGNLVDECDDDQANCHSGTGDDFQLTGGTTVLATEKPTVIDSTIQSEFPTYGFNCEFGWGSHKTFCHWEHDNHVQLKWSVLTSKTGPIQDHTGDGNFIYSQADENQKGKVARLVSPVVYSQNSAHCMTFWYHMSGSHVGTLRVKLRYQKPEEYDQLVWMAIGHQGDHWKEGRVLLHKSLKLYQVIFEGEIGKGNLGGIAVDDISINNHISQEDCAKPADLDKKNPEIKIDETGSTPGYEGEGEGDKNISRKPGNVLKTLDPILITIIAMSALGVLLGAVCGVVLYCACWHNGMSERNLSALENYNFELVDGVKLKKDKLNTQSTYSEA
# Arrestin-AP2 inh = human beta-arrestin and AP2 interaction inhibition; inhibition, % at 10 µM; 0.31% of 340,000 active; FITC-arrestin peptide / GST-AP2 beads, flow cytometry; AP2 beta2 appendage carries R879A mutation;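 active means inhibition above a set limit, near 3 SD of compounds lacking own fluorescence, cut at about 54% in these data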;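 further: plate controls were DMSO wells for no effect and 5 µM unlabelled arrestin peptide for full effect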
#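 System: GST-tagged AP2 beta2-adaptin appendage (R879A) on 4 µm glutathione beads / Reagent: FITC-arrestin peptide, 50 nM / Detection: HyperCyt-sampled flow cytometry, FL1 channel, ex 488/em 535 nm / Timing: 12 min plus 1 h, RT / Buffer or medium: PBS plus Tween 20 (0.05%) and BSA (0.1%)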
# Exocytosis inh = lytic granule exocytosis inhibition | TALL-104 LAMP-1 surface exposure, flow cytometry; cells stimulated with thapsigargin and PMA | inhibition, % at 10 µM | 0.66% of 360,000 active;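 active means inhibition above about 55%, limit read from the data; inconclusive means no clear call, values can overlap the other calls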
# ATG4B inhibitor = inhibitors of human ATG4B cysteine protease; inhibition, % at 8.33 µM; ATG4B cleavage of LC3-PLA2, NBD-HPC fluorescence, 1 h; 0.51% of 340,000 active; in the data active means inhibition above about 40%
# ABCB6 inh 2 = inhibitors of human ABC transporter ABCB6 | Q9NP58 | K562-ABCB6 porphyrin accumulation, flow cytometry, 1 h; stronger effect = lower value | fluorescence ratio to DMSO, % at 10 µM | 0.19% of 360,000 active;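 active means fluorescence ratio to DMSO below 75%, the collection mean minus 3 SD; inconclusive means too few cells collected in the well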;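 further: signal is porphyrin accumulated inside mitochondria; 100% equals median channel fluorescence of DMSO control wells; lower ratio means ABCB6 inhibition with less porphyrin fluorescence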
# Myeloid diff 2 = myeloid differentiation induction. AID 624256. calls only at 10 µM. 1% of 360,000 active. ER-HoxA9 myeloid progenitors, lysozyme-GFP differentiation, flow cytometry;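 active means normalized GFP-positive differentiation at or above the plate's own cutoff, the solvent-only control mean plus 3 SD; inconclusive means no clear call, values can overlap the other calls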;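 further: cells exposed to compound for four days before flow analysis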
# * hit, by the source's call; i = inactive; ? = inconclusive; / = no result shown; + = active, no number.
SMILES,CendR NRP1 mod,Arrestin-AP2 inh,Exocytosis inh,ATG4B inhibitor,ABCB6 inh 2,Myeloid diff 2
O=C1/C(=C\c2ccc(Cl)cc2)CCC1CNc1ccc(Cl)cc1 (centres undefined),-6,16,10,3,98,+
COc1ccc(Cl)cc1-c1cc(C(=O)NCc2cc(C(F)(F)F)cc(C(F)(F)F)c2)[nH]n1,-6,/,1,/,96,i
O=C1Nc2cc(C(F)(F)F)ccc2N2CCCCC12 (centres undefined),8,1,-5,6,97,i
O=C(NC1CCCc2ccccc21)c1n[nH]c(=O)c2ccccc12 (centres undefined),3,-13,-2,-5,97,+
O=C(C(O)c1ccccc1)N1N=C(c2ccccc2)CC1(O)C(F)(F)F (centres undefined),-1,-15,11,-1,92,i
CC(C)[C@H](NC(=O)c1ccccc1)C(=O)OCC(=O)c1ccccc1F,-11,41,-3,5,92,i
Cc1ccnc(NS(=O)(=O)c2ccc(NC(=O)CN3C(=O)c4ccccc4S3(=O)=O)cc2)n1,5,2,7,6,97,i
CC(C)NC(=O)Nc1ccc2c(c1)C(=O)N([C@H](C)CO)C[C@H](C)[C@@H](CN(C)S(C)(=O)=O)O2,12,-8,15,-8,102,i
O=C(NCCCN1CCCCCC1)C1CC(=O)N(CCc2ccccc2)C1 (centres undefined),23*,-3,2,-13,105,i
Cc1oc(-c2ccc(Cl)cc2)cc1C(=O)O,44*,-17,-6,6,89,i
Cc1ccc(NC(=O)/C=C/c2ccc3c(c2)OCO3)nc1,-4,17,2,-5,94,+
CN1CCC(=NNC(=O)c2ccco2)CC1,36*,2,-8,1,91,i
COc1ccc(OCC(O)Cn2c(=N)n(Cc3ccccc3)c3ccccc32)cc1 (centres undefined),-5,-2,5,-6,96,i
COc1ccc(N2CCN(C(=O)COC(=O)c3ccco3)CC2)cc1,4,-7,-12,6,107,+
Cc1nn(CC2CC2)c(=O)n1-c1ccc(Oc2ccccc2)cc1,-9,-6,1,-5,93,i
Cn1c(=O)[nH]c(=O)c2c1nc(Br)n2CCCO,-8,26,2,0,94,+
O=C(NCCCN1CCCC1)C1CCC(=O)N1C1CCCCC1 (centres undefined),7,25,-2,-4,100,i
CCN(CC)S(=O)(=O)c1ccc(NC2c3ccccc3C(=O)N2CCN2CCOCC2)cc1 (centres undefined),-1,20,5,-4,103,+
CC(=O)Nc1ccc(NC(=O)CSc2nc(=O)n(Cc3ccncc3)c3c2CCC3)cc1,-9,2,1,-4,100,i
c1ccc(C(c2nnnn2Cc2ccco2)N2CCN(c3nc4ccccc4s3)CC2)cc1 (centres undefined),46*,-1,3,23,112,/
Cc1ccc2nc(-c3ccc(NS(C)(=O)=O)cc3)cc(-c3ccccc3)c2c1,-9,19,6,-1,101,i
Cc1sc2nc(CSCC(=O)N3CC(C)OC(C)C3)[nH]c(=O)c2c1C (centres undefined),-17,-5,-15,9,103,i
Cc1cc(C)n(CC(O)Cn2c(C)c(C)c3ccccc32)n1 (centres undefined),-97,14,0,-8,389,+
COc1ccc(NC(=O)N(C)[C@H]2C[C@H]3c4[nH]c5ccc(-c6ccc(OC)cc6)cc5c4CCN3C[C@H]2[C@H](C)O)cc1,-14,/,-4,/,101,i
CCCCOCCCNC(=O)N[C@H](C(=O)OC)C(C)CC (some centres undefined),2,11,-3,2,98,i
SMILES,CendR NRP1 mod,Arrestin-AP2 inh,Exocytosis inh,ATG4B inhibitor,ABCB6 inh 2,Myeloid diff 2
COc1cccc(C(=O)Nc2ccc(C3CC3(Cl)Cl)cc2)c1 (centres undefined),21*,10,4,10,100,i
COc1cc(CNc2ncnc3c2ncn3[C@H]2CN(Cc3cccc4ccccc34)C[C@@H](CO)O2)cc(OC)c1OC,-8,/,17,/,94,i
CC1CC(C)CN(CCCNC(=O)c2ccc(CS(=O)(=O)Cc3cccc(Cl)c3)o2)C1 (centres undefined),-4,1,-1,-5,96,i
Cc1ccc(C2=CC(c3ccccc3)n3ncnc3N2)cc1 (centres undefined),12,13,68*,-4,98,i
CC(C)NC(=O)C1C(c2ccc(C(F)(F)F)cc2)=Nc2ccccc2N1C(=O)c1cc2ccccc2[nH]1 (centres undefined),3,/,-20,/,/,i
CC(=O)N1N=C(c2ccco2)CC1c1cc2cc(C)ccc2nc1Cl (centres undefined),-15,-7,2,-5,163,+
COc1ccc(N2CCN(CCCNC(=O)CCC(=O)N3CCOc4ccc(Cl)cc43)CC2)cc1,8,0,-4,6,94,i
NC(Cc1ccc(O)c([N+](=O)[O-])c1)C(=O)O (centres undefined),-2,26,-1,-7,103,i
O=S(=O)(c1ccc2c(c1)C(=NO)c1cc(S(=O)(=O)N3CCCCC3)ccc1-2)N1CCCCC1,9,-4,42,-15,72*,i
C[C@@H]1CN(S(=O)C(C)(C)C)[C@H](CCO)/C1=C\CCO (some centres undefined),-3,1,-3,-1,107,i
CCC(C)[C@H](NC(=O)Nc1ccc(S(N)(=O)=O)cc1)C(=O)O (some centres undefined),0,5,0,-4,94,i
CC(=O)Nc1cc(C(=O)N2CCc3ccccc3C2)ccc1Sc1ccc(F)cc1,-1,-7,4,24,101,i
CCCn1c(=O)c(C(=O)NC(C)c2ccccc2)c(O)c2ccccc21 (centres undefined),11,5,-3,-2,101,i
COc1ccc(C(=O)OCCN2C(=O)c3ccccc3C2=O)cc1,-9,1,2,8,95,i
Cc1sc2ncn(CC(=O)NCCCC(=O)N3CCC(C(N)=O)CC3)c(=O)c2c1C,8,10,-7,0,101,i
CCOc1ccc(/C(O)=C2\C(=O)C(=O)N(c3ccccn3)C2c2ccccc2F)c(C)c1 (centres undefined),-15,/,4,/,95,i
C=CC[C@@H](CC(=O)N(CCO)Cc1ccccc1)C(=O)N[C@@H](C)COC(=O)[C@@H](CC=C)CC(=O)OC(C)(C)C,-5,/,64*,-5,99,i
O=C(COC(=O)c1cc(Cl)ccc1O)NCCC1=CCCCC1,20*,10,2,-5,94,/
CCC1(CC)NC(=O)N(CC(=O)OCC(=O)Nc2cc(OC)ccc2OC)C1=O,24*,-1,3,-2,98,i
COc1ccc(-n2c(C)cc(C(=O)CSc3ccc(NC(C)=O)cc3)c2C)cc1,42*,3,6,9,96,i
O=S(=O)(c1ccccc1)N1CCN(Cc2ccccc2)CC1,8,35,-8,-1,93,i
COc1cc(C(=O)N2CCN(c3ccc([N+](=O)[O-])cc3)CC2)ccc1OCc1c(C)noc1C,19*,11,0,-6,100,i
